Screens from PubChem BioAssay.
This is a sample that favours compounds with a hit; in the whole collection about 2.9% have one here.
GalR3 antagonist – human GalR3 antagonism; O60755; HEK293 GalR3-CNG cAMP membrane potential fluorescence; galR3 body fused to GalR1 C-terminus; inhibition, % at 3 µM; 0.44% of 360,000 active;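 active means inhibition above the screen-wide average plus 3 SD, cut at about 13% in these data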;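 further: forskolin and galanin both at EC90 stimulate the cells; cAMP rise reported by CNG channel membrane potential dye signal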
Target sequence (O60755 1-299 limits assumed): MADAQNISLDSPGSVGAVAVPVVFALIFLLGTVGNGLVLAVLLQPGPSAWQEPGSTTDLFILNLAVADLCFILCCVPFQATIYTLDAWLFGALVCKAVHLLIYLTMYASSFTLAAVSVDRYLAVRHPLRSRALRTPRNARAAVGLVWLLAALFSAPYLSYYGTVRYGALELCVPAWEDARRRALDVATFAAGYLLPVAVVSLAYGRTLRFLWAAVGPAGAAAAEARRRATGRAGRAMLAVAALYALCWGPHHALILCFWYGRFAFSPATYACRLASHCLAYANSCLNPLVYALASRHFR
Calb FLC – affects C. albicans growth with fluconazole; C. albicans CaCi-2 + fluconazole, Alamar Blue growth, 48 h; growth inhibition, % (no concentration beside the values); AID 1979; 0.57% of 300,000 active;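 active means growth inhibition above about 58% in most replicates, limit read from the data, passing the limit was not always enough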;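 further: all wells also contain fluconazole at 8 µg/ml as a sub-toxic cotreatment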
MC4R ag barr – human MC4R agonism via beta-arrestin | U2OS MC4R beta-arrestin complementation, luminescence; percent of melanotan II response, DMSO zero | activation, % at 8.9 µM | 0.98% of 360,000 active | AID 540308;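 active means activation above a per-plate cutoff, the mean activation of sample wells on that plate plus 3 SD, cut at about 8% in these data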
TAG inh – inhibitors of triacylglycerol accumulation; AID 651582; H9c2 cells, Nile Red lipid (TAG) fluorescence; cells loaded with 200 µM oleic acid; 0.66% of 230,000 active; inhibition, % at 12.5 µM;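 active means pattern-corrected inhibition of lipid staining of at least 50% with the nuclear-stain viability signal not falling by more than 50%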
MC4R antagonist – human MC4R antagonism in cAMP assay; inhibition, % at 6.5 µM; 0.48% of 360,000 active; MC4R-expressing cells, MTII-stimulated cAMP, LANCE TR-FRET; P32245; AID 540295;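 active means inhibition above its plate's cutoff, the mean of tested wells on that plate plus 3 SD, cut at about 29% in these data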
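Assay system: human MC4R-expressing U2OS cells; reagent: Melanotan II stimulation of cells; dosing: 6.5 µM single dose; timing: compound 30 min, challenge 1 h, detection 1 h; signal: TR-FRET cAMP assay; replicates: one well per compound, no replicates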
Efflux pump mplx – inhibitors of Candida antifungal efflux pumps expressed in yeast. inhibition, % at 10 µM. 0.44% of 330,000 active. S. cerevisiae Candida pump triplex, Nile Red efflux. AID 485275;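 active means plate passing quality check with inhibition over a set limit, or well fluorescence over plate mean plus 4 SD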;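 further: Nile Red retained in pooled yeast measured as flow cytometry median fluorescence; higher means more Nile Red kept so more efflux inhibition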
cAMP nonselect – U2OS forskolin cAMP inhibition counter-screen; 26% of 1,600 active; shares compounds with MC4R antagonist; parental U2OS, LANCE TR-FRET; inhibition, % at 6.5 µM; AID 602193;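 active means mean inhibition over triplicates above the low-control well mean plus 3 SD, set per campaign, cut at about 13% in these data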;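 further: signal is single emission at 671 nm which falls as cellular cAMP rises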
MC4R cAMP antag – human MC4R cAMP antagonism confirmation. MC4R-expressing cells, MTII-stimulated cAMP, TR-FRET. shares compounds with MC4R antagonist. 27% of 1,600 active. inhibition, % at 6.5 µM; in the data active means inhibition above about 29%
Each line names hits and unclear results; the compound was inactive in the other large screens (follow-up assays come after a bar, where shown).

COc1cc(/C=C(/C#N)c2nc3ccccc3[nH]2)ccc1OCc1ccc(C(=O)O)o1	none (no result: TAG inh)
O=C1CSc2ccccc2N1	none (no result: Calb FLC, Efflux pump mplx)
O=C(Nc1ccccc1Cl)c1cc(C2CCCCN2C(=O)c2ccccc2)on1 (configuration not stated)	MC4R antagonist 35 (no result: Calb FLC, Efflux pump mplx) | cAMP nonselect inactive | MC4R cAMP antag inactive
CCc1ccc(C(=O)COC(=O)c2cnc(C)cn2)cc1	none
CC1=C(C(=O)N(C)C)CC(CC(=O)NCc2cccc3ccccc23)C(=O)N1CCC1=CCCCC1 (configuration not stated)	none (no result: Calb FLC, Efflux pump mplx)
O=C(OCC(=O)N1CCCC1=O)c1ncc(Cl)c(Cl)c1Cl	MC4R antagonist 31 | cAMP nonselect inactive | MC4R cAMP antag inactive
S=c1nc[nH]c2c1[nH]c1ccc(Cl)cc12	MC4R antagonist 35 | cAMP nonselect inactive | MC4R cAMP antag inactive
O=[N+]([O-])c1ccc(N/N=C/c2cccc(O)c2O)cc1	none (no result: TAG inh)
COc1ccc(NC(=S)N2CCN(C(c3ccccc3)c3ccccc3)CC2)cc1OC	MC4R antagonist 29 (no result: TAG inh) | cAMP nonselect inactive | MC4R cAMP antag inactive
Cc1ccc(S(=O)(=O)NCC(=O)OCC(=O)NC(=O)c2cccn2C)cc1	MC4R antagonist 34 (no result: TAG inh) | cAMP nonselect 26 | MC4R cAMP antag 40
Cc1ccc(C)c(SCC(=O)Nc2cccc(S(=O)(=O)NC3=NCCCCC3)c2)c1	none
CC(=O)OCC(COC(C)=O)(CN1C(=O)c2ccccc2C1=O)CN1C(=O)c2ccccc2C1=O	none (no result: Calb FLC, MC4R ag barr, TAG inh, MC4R antagonist, Efflux pump mplx)
CCOC(=O)c1cc(=O)[nH]c2ccccc12	none
O=C(C#Cc1ccccc1)c1ccccc1	TAG inh 64, MC4R antagonist 51 (no result: Calb FLC, Efflux pump mplx) | cAMP nonselect 29 | MC4R cAMP antag 36
O=[N+]([O-])c1cc(S(=O)(=O)Oc2ccccc2)ccc1Cl	MC4R antagonist 30 (no result: Calb FLC, Efflux pump mplx) | cAMP nonselect 35 | MC4R cAMP antag inactive
Nc1ccc(S(=O)(=O)NCC(=O)OCCOc2ccccc2)cc1[N+](=O)[O-]	MC4R antagonist 33 | cAMP nonselect 27 | MC4R cAMP antag inactive
C=CCO[C@H]1CN(C(=O)OC)[C@@H](c2ccccc2Br)C[C@H]1OCC=C	none (no result: Calb FLC, MC4R ag barr, TAG inh, MC4R antagonist, Efflux pump mplx)
COc1ccc2[nH]c3c(c2c1)CCN1C(=O)C(CC(=O)NCCC2=CCCCC2)C[C@H](C(=O)N2CCOCC2)[C@@]31CCC1CCCC1 (some centres not stated)	none (no result: Calb FLC)
CCC(C)N(C(=O)CSc1nc(-c2cccs2)nc2ccccc12)C1CCS(=O)(=O)C1 (configuration not stated)	none (no result: Calb FLC, Efflux pump mplx)
O=C(NCc1ccccc1)c1c(Cl)nc(Cl)c(Cl)c1Cl	MC4R antagonist 64.0 (no result: TAG inh) | cAMP nonselect 45.3 | MC4R cAMP antag 64.4
O=C(CCC(=O)c1ccc(F)cc1)OC1CCOC1=O (configuration not stated)	MC4R antagonist 33 | cAMP nonselect 21 | MC4R cAMP antag 37
C=CCN1C(=O)c2n[nH]c(C(C)C)c2C1c1ccccc1 (configuration not stated)	none (no result: Calb FLC, MC4R ag barr, TAG inh, MC4R antagonist, Efflux pump mplx)
Cc1cc(C)c2nc(NC(=O)c3ccco3)sc2c1	none (no result: TAG inh)
CC(C)C(CO)NC(=O)CC(=O)NC(CO)C(C)C (configuration not stated)	MC4R antagonist 30 (no result: TAG inh) | cAMP nonselect inactive | MC4R cAMP antag inactive
COc1ccc(/C=C2\SC(=S)N(CCC(=O)Nc3ccc(C(=O)O)cc3)C2=O)cc1	none (no result: TAG inh)
Cc1cc(-c2ccc(Br)s2)nc(-n2cccc2)n1	MC4R antagonist 41 (no result: Efflux pump mplx) | cAMP nonselect inactive | MC4R cAMP antag inactive
